# Laboratory results: publication PMC10373460 (ACS Omega, 2023)
# Entries after “also recorded” stand apart in the source; their conditions may differ.
# What was measured:
# [1] = molecular target: α-glucosidase from S. cerevisiae E.C. 3.2.1.20 (Saccharomyces cerevisiae, UniProt P53341); test: Inhibition of α-glucosidase activity in vitro; assay type: biochemical; conditions: for inhibition at 10 µM: read-out: %inhibition (10 μM)
# [2] = molecular target: α-glucosidase (Saccharomyces cerevisiae, UniProt P53341); test: Enzyme kinetic study; assay type: biochemical; conditions: for inhibition mode: Lineweaver–Burk plots, Km increased, Vmax unaffected
# Outline: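 S. cerevisiae α-glucosidase solution (0.1 U/mL) and pNPG substrate solution (1 mM) prepared in […] pH 6.9 phosphate buffer. Enzyme preincubated with test compound (DMSO stock) for 10 min at 37 °C, then substrate added for 20 min at 37 °C. Stopped with 1 M Na2CO3, read at 405 nm. Lineweaver–Burk plots at several inhibitor concentrations; Ki from secondary replot of slope versus concentration.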
# Sequence of α-glucosidase (P53341 whole entry): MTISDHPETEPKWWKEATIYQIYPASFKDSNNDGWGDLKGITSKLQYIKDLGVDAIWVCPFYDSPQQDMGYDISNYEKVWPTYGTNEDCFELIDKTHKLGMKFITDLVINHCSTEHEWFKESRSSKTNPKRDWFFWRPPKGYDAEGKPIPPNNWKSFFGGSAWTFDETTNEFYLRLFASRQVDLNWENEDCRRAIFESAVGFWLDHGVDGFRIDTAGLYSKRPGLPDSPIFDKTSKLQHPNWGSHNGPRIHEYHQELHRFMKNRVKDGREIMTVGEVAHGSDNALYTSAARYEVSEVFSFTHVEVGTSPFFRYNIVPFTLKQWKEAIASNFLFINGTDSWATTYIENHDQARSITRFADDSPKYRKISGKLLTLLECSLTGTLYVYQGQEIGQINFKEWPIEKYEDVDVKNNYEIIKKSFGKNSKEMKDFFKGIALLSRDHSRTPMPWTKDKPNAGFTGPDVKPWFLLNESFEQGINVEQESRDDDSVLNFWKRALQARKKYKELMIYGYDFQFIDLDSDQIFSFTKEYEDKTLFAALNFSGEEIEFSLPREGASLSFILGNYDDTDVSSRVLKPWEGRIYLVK
# Sequence of α-glucosidase from S. cerevisiae E.C. 3.2.1.20 (P53341 whole entry): as above
Structure (SMILES),IC50 [1],other results
"COc1cc(C(c2c(O)c3ccccc3oc2=O)c2c(O)c3ccccc3oc2=O)cc(Br)c1O [Compound 16, 3,3′-((3-Bromo-4-hydroxy-5-methoxyphenyl)methylene)bis(4-hydroxy-2H-chromen-2-one)]",5.1 ± 0.18 µM,
"O=c1oc2ccccc2c(O)c1C(c1ccccc1)c1c(O)c2ccccc2oc1=O [Compound 1, 3,3′-(Phenylmethylene)bis(4-hydroxy-2H-chromen-2-one)]",30.8 ± 1.25 µM,
O=c1cc(O)c2ccccc2o1 [4-hydroxycoumarin],> 200 µM,
"O=c1oc2ccccc2c(O)c1C(c1ccc(Cl)cc1)c1c(O)c2ccccc2oc1=O [Compound 4, 3,3′-((4-Chlorophenyl)methylene)bis(4-hydroxy-2H-chromen-2-one)]",3.19 ± 0.41 µM,
"O=c1oc2ccccc2c(O)c1C(c1ccc(Cl)c(Cl)c1)c1c(O)c2ccccc2oc1=O [Compound 8, 3,3′-((3,4-Dichlorophenyl)methylene)bis(4-hydroxy-2H-chromen-2-one)]",1.9 ± 0.14 µM,
"O=c1oc2ccccc2c(O)c1C(c1ccc(Br)cc1)c1c(O)c2ccccc2oc1=O [Compound 6, 3,3′-((4-Bromophenyl)methylene)bis(4-hydroxy-2H-chromen-2-one)]",2.95 ± 0.05 µM,
"CCCCOc1c(Br)cc(C(c2c(O)c3ccccc3oc2=O)c2c(O)c3ccccc3oc2=O)cc1Br [Compound 18, 3,3′-((3,5-Dibromo-4-butoxyphenyl)methylene)bis(4-hydroxy-2H-chromen-2-one)]",,inhibition at 10 µM [1]: 99.67 ± 0.42%; Ki [2]: 3.93 µM; inhibition mode [2]: competitive inhibition; also recorded: competitive binding mode
"O=c1oc2ccccc2c(O)c1C(c1ccc(O)c(Br)c1)c1c(O)c2ccccc2oc1=O [Compound 12, 3,3′-((3-Bromo-4-hydroxyphenyl)methylene)bis(4-hydroxy-2H-chromen-2-one)]",4.15 ± 0.06 µM,
"O=c1oc2ccccc2c(O)c1C(c1ccc(F)cc1)c1c(O)c2ccccc2oc1=O [Compound 5, 3,3′-((4-Fluorophenyl)methylene)bis(4-hydroxy-2H-chromen-2-one)]",12.31 ± 0.08 µM,
"COc1c(Br)cc(C(c2c(O)c3ccccc3oc2=O)c2c(O)c3ccccc3oc2=O)cc1Br [Compound 17, 3,3′-((3,5-Dibromo-4-methoxyphenyl)methylene)bis(4-hydroxy-2H-chromen-2-one)]",,inhibition at 10 µM [1]: 99.77 ± 0.49%; Ki [2]: 4.81 µM
"O=c1oc2ccccc2c(O)c1C(c1ccc(F)c(Br)c1)c1c(O)c2ccccc2oc1=O [Compound 11, 3,3′-((3-Bromo-4-fluorophenyl)methylene)bis(4-hydroxy-2H-chromen-2-one)]",2.89 ± 0.25 µM,
"O=c1oc2ccccc2c(O)c1C(c1ccccc1Cl)c1c(O)c2ccccc2oc1=O [Compound 2, 3,3′-((2-Chlorophenyl)methylene)bis(4-hydroxy-2H-chromen-2-one)]",8.12 ± 0.59 µM,
"CCCCCCCCOc1c(Br)cc(C(c2c(O)c3ccccc3oc2=O)c2c(O)c3ccccc3oc2=O)cc1Br [Compound 19, 3,3′-((3,5-Dibromo-4-(octyloxy)phenyl)methylene)bis(4-hydroxy-2H-chromen-2-one)]",,inhibition at 10 µM [1]: 98.95 ± 0.26%; Ki [2]: 1.8 µM; inhibition mode [2]: competitive inhibition
"O=c1oc2ccccc2c(O)c1C(c1ccc(Cl)cc1Cl)c1c(O)c2ccccc2oc1=O [Compound 7, 3,3′-((2,4-Dichlorophenyl)methylene)bis(4-hydroxy-2H-chromen-2-one)]",3.15 ± 0.31 µM,
"O=c1oc2ccccc2c(O)c1C(c1cccc(Cl)c1)c1c(O)c2ccccc2oc1=O [Compound 3, 3,3′-((3-Chlorophenyl)methylene)bis(4-hydroxy-2H-chromen-2-one)]",6.06 ± 0.06 µM,
"O=c1oc2ccccc2c(O)c1C(c1cc(Br)c(O)c(Br)c1)c1c(O)c2ccccc2oc1=O [Compound 14, 3,3′-((3,5-Dibromo-4-hydroxyphenyl)methylene)bis(4-hydroxy-2H-chromen-2-one)]",2.38 ± 0.24 µM,
"COc1cc(C(c2c(O)c3ccccc3oc2=O)c2c(O)c3ccccc3oc2=O)ccc1O [Compound 15, 3,3′-((4-Hydroxy-3-methoxyphenyl)methylene)bis(4-hydroxy-2H-chromen-2-one)]",15.2 ± 0.45 µM,
"COc1ccc(C(c2c(O)c3ccccc3oc2=O)c2c(O)c3ccccc3oc2=O)cc1Br [Compound 13, 3,3′-((3-Bromo-4-methoxyphenyl)methylene)bis(4-hydroxy-2H-chromen-2-one)]",3.8 ± 0.05 µM,
"O=c1oc2ccccc2c(O)c1C(c1cccc([N+](=O)[O-])c1)c1c(O)c2ccccc2oc1=O [Compound 9, 3,3′-((3-Nitrophenyl)methylene)bis(4-hydroxy-2H-chromen-2-one)]",14.8 ± 0.32 µM,
"O=c1oc2ccccc2c(O)c1C(c1ccc(Br)c([N+](=O)[O-])c1)c1c(O)c2ccccc2oc1=O [Compound 10, 3,3′-((4-Bromo-3-nitrophenyl)methylene)bis(4-hydroxy-2H-chromen-2-one)]",3.41 ± 0.17 µM,
